# Hits are enriched below; roughly 2.7% of the tested compounds scored in any of these assays.
# NR1D1 modulator – modulators of Rev-erb alpha DNA binding, primary screen, biochemical, FITC-DNA, fluorescence polarization, uHTS; Nuclear receptor subfamily 1 group D member 1 (Homo sapiens), P20393; Rev-erbα–FITC-DNA binding, 90 min; activity, % at 10 µM; hit rate 0.79% among 370,000;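 active = activity above about 14%, limit read from the data; passing the limit was not always enough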;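 also: 0% = DMSO wells with 35 nM protein and 100% = DMSO wells with 750 nM protein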
# NR2E3 ag-1 – NR2E3 agonists in two-hybrid cells, primary screen, cell-based, luminescence, CHO-S, Gal4-NCOR/VP16-NR2E3; Photoreceptor-specific nuclear receptor (Homo sapiens), Q9Y5X4; luciferase; inhibition of corepressor binding, % at 3.98 µM; hit rate 0.35% among 360,000;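 active = inhibition above the mean of all tested compounds plus 3 SD, cut at about 70% in these data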;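 also: 0% = DMSO with NR2E3 transfected cells and 100% = cells lacking NR2E3 construct; higher means lower luciferase signal from less NR2E3 corepressor binding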
# MC4R ag barr – MC4R agonists recruiting beta-arrestin, primary screen, cell-based, luminescence, agonist arm of biased-ligand search | activation, % at 8.9 µM | hit rate 0.98% among 360,000 | U2OS MC4R beta-arrestin complementation; percent of melanotan II response, DMSO zero | Melanocortin receptor 4 (Homo sapiens), P32245;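 active = activation above a per-plate cutoff, the mean activation of sample wells on that plate plus 3 SD, cut at about 8% in these data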
# Target sequence (P32245 whole entry, looked up): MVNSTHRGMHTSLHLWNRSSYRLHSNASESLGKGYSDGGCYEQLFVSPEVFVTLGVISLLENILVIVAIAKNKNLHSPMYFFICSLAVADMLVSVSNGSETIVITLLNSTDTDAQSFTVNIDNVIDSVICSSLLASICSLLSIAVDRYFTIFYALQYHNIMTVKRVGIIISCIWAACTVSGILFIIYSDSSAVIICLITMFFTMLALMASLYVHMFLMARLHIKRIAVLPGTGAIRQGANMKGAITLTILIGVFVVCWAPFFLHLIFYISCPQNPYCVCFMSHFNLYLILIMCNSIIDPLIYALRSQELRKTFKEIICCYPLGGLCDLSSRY
# NR2E3 ag-2 – inhibitors of NR2E3-RetCOR corepressor binding, primary screen, NR2E3 agonist project, biochemical, TR-FRET, GST-NR2E3, biotin-RetCOR | Photoreceptor-specific nuclear receptor (Homo sapiens), Q9Y5X4 | 1536-well | inhibition of corepressor binding, % at 4.78 µM | hit rate 0.12% among 320,000 | AID 2300, 2010;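 active = percent inhibition above the cutoff of mean plus 3 SD of all tested compounds, set per screening campaign, cut at about 20% in these data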;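 also: 0% = DMSO wells and 100% = biotin wells as full block of FRET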
#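 Material – GST-tagged NR2E3 plus biotinylated RetCOR corepressor · Quantity – NR2E3 fusion 1.35 nM · Times – 5 h incubation at 4 °C · Medium – pH 7.5 Tris-based buffer · Technique – TR-FRET, Eu(K)-anti-GST donor, streptavidin-D2 acceptor, ex 340, em 617/671 nm · Benchmarks – high control biotin, low control 0.6% DMSO · Format – 1536-well plates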
# MC4R antag cAMP – MC4R antagonists of cAMP signaling, primary screen, cell-based, TR-FRET, antagonist arm of biased-ligand search | Melanocortin receptor 4 (Homo sapiens), P32245 | MC4R-expressing cells, MTII-stimulated cAMP, LANCE TR-FRET | inhibition, % at 6.5 µM | hit rate 0.48% among 360,000 | AID 540295, 2011;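 active = inhibition above its plate's cutoff, the mean of tested wells on that plate plus 3 SD, cut at about 29% in these data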;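 also: 0% = Melanotan II alone and 100% = Melanotan II plus saturating MCL0020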
#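 System: U2OS-MC4R stable cell line; Technique: Eu-cAMP/anti-cAMP TR-FRET, emission 671 nm; Repeats: single well per compound; Also added: Melanotan II; Dosing: one concentration, 6.5 µM nominal; Schedule: 30-min compound, 1-h challenge, 1-h detection, room temperature.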
# PG9 binder – binders of HIV-1 gp120 antibody PG9, primary screen, biochemical, TR-FRET. HIV-1 gp120 / PG9 antibody interaction. TR-FRET gp120-PG9 antibody binding. inhibition, % at 6.7 µM. hit rate 0.43% among 360,000. AID 624416, 2012; in the data active = inhibition above about 8.5%
# U2OS cAMP counter – nonselective cAMP signaling inhibitors, parental cells, counter-screen for MC4R biased antagonist project, cell-based, TR-FRET, U2OS, forskolin, triplicate. shares compounds with MC4R antag cAMP. LANCE TR-FRET. inhibition, % at 6.5 µM. hit rate 26% among 1,600;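 active = mean inhibition over triplicates above the low-control well mean plus 3 SD, set per campaign, cut at about 13% in these data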;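 also: signal is single emission at 671 nm which falls as cellular cAMP rises; 0% = forskolin-stimulated wells and 100% = buffer without forskolin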
# MC4R antag conf – MC4R cAMP antagonists, retest, confirmation, cell-based, TR-FRET. shares compounds with MC4R antag cAMP. MC4R-expressing cells, MTII-stimulated cAMP. inhibition, % at 6.5 µM. hit rate 27% among 1,600. AID 602195, 2012; in the data active = inhibition above about 29%;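 also: 0% = agonist stimulated wells alone and 100% = agonist stimulated wells plus saturating reference antagonist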
# The depositor's hits bear a star; . = no result given.
SMILES,NR1D1 modulator,NR2E3 ag-1,MC4R ag barr,NR2E3 ag-2,MC4R antag cAMP,PG9 binder,U2OS cAMP counter,MC4R antag conf
CNC(=O)C1CC(=O)N(c2ccc(OCC(=O)Nc3ccccc3)cc2)C1 (centres undefined),-2,-6,0,.,6,0,.,.
Cc1ccc(C)c(Cn2c(C)nc3c(sc(=S)n3-c3ccccc3)c2=O)c1,-2,3,-1,-1,31*,2,2,-5
CC(C)(C)CC(C)(C)c1ccc(O)c(Cc2ccc(Cl)cc2Cl)c1,3,-4,2,.,44*,-3,0,16
NS(=O)(=O)c1ccc(CCNS(=O)(=O)c2ccc(Cl)nc2)cc1,-6,-38,0,-2,35*,-1,19*,4
COc1ccc(C(=O)CCN2CCC(C)CC2)cc1,-1,-22,-2,-1,31*,-3,9,17
C#CC(=O)N(c1cc(OC)ccc1OC)C(C(=O)NC1CCCC1)c1cccs1 (centres undefined),.,12,16*,2,33*,.,-34,22
CCOc1ccc(NC(=O)CCN2C(=O)c3cccc([N+](=O)[O-])c3C2=O)cc1,-2,16,1,.,33*,0,10,18
N#Cc1c(C(F)(F)F)cc(-c2cccs2)nc1SC(C(=O)O)c1ccccc1 (centres undefined),2,19,-1,1,5,0,.,.
CCOC(=O)c1sc(NC(=O)CSc2ncn(-c3ccccc3)n2)nc1C,-4,-17,0,0,-4,0,.,.
CSCC(=O)N1CCC(Oc2cccc(C(=O)NCc3ccccn3)c2)CC1,1,19,-2,0,0,-2,.,.
CCCCOc1ccc(S(=O)(=O)NNC(=O)C2Cc3c(ccc4ccccc34)O2)cc1 (centres undefined),4,-5,7,1,8,-2,.,.
O=S(=O)(Nc1cc(Sc2ncn[nH]2)c(O)c2ccccc12)c1ccccc1,-4,103*,-2,.,53*,-4,10,8
Cc1cc(NC(=O)c2cc(-c3ccccn3)nc3ccccc23)no1,0,-4,-1,2,14,1,.,.
Cc1cc(C)n(CC(O)CN2C(=O)NC(C)(C)C2=O)n1 (centres undefined),0,-6,-1,-1,7,0,.,.
Cn1cc(S(=O)(=O)N2CCc3ccccc3C2)c(=O)n(C)c1=O,0,-11,-1,-3,5,0,.,.
CC(=O)c1ccc(N2CCN(C(=O)CCC(=O)Nc3ccc4nc(N5CCN(C)CC5)cc(C)c4c3)CC2)cc1,-8,-5,-1,4,10,0,.,.
C=CCN(C(=O)CN1CCOCC1)c1nc(C)c(-c2ccccc2)s1,0,-7,2,-3,0,1,.,.
CCc1ccc(C(C)NC(=S)NC2CCCCC2)cc1 (centres undefined),.,27,1,.,15,.,.,.

# From PubChem BioAssay
